≈ marks a conversion by molar mass, not a printed value.
Columns and labels:
[1] = Thermodynamic solubility of compound at pH 7.4; assay type: physicochemical; settings: buffer, read-out: Therm_solubility
[2] = Thermodynamic solubility of compound at pH 4; assay type: physicochemical; settings: buffer, read-out: Therm_solubility
[3] = Cmax in CD1 mouse at 5 mg/kg administered as single dose via oral gavage after 24 hrs by LC/MS analysis; assay type: ADME, organism-based; design: dose 5 mg/kg, route oral; settings: in vivo
Summary of the method: (§1)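 Female CD-1 mice, 6-8 weeks, 26 ± 3 g; single oral gavage dose of 5 mg/kg; three mice per time point. Sampling by cardiac puncture after CO2 euthanasia at pre-dose and from 5 or 10 min up to 24 h into K3EDTA. Plasma was extracted with acetonitrile/formic acid, carbamazepine internal standard, and analysed by LC-MS/MS (ESI+, MRM). Parameters were derived non-compartmentally.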

[4] = Tmax in CD1 mouse at 5 mg/kg administered as single dose via oral gavage after 24 hrs by LC/MS analysis; assay type: ADME, organism-based; settings: in vivo; summary of the method: as §1
[5] = system: Mus musculus; assay: Bioavailability in CD1 mouse at 1 mg/kg, iv administered as single dose after 24 hrs by LC/MS analysis; assay type: ADME, organism-based; settings: in vivo
Summary of the method: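 Female CD-1 mice received a single 1 mg/kg tail-vein dose, with three mice per time point and plasma sampled up to 24 h. Quantitation was by LC-MS/MS against standards in blank mouse plasma. Absolute oral F = (AUC0-inf po/AUC0-inf iv) × (dose iv/dose po) × 100, using the 5 mg/kg oral gavage arm.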

[6] = Cmax in Sprague-Dawley rat at 10 mg/kg, po; assay type: ADME, organism-based; design: dose 10 mg/kg, route oral; settings: in vivo
Summary of the method: (§2)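 Male Sprague Dawley rats received a single oral dose of 10 mg/kg. A plasma concentration-time profile was obtained, and PK parameters were calculated by the non-compartmental method.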

[7] = AUC in Sprague-Dawley rat at 10 mg/kg, po; assay type: ADME, organism-based; settings: in vivo; summary of the method: as §2
[8] = Bioavailability in Sprague-Dawley rat plasma at 2 mg/kg, iv; assay type: ADME, organism-based
Summary of the method: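 Male Sprague Dawley rats were given a 2 mg/kg intravenous dose and compared with a 10 mg/kg oral dose. Absolute F = (AUC0-inf po/AUC0-inf iv) × (dose iv/dose po) × 100.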

Row | solubility thermodynamic [1] [µg/mL] | solubility thermodynamic [2] [µg/mL] | Cmax [3] [ng/mL] | Tmax [4] [min] | SMILES | other results
1 | 3.34 (≈ 8.85 µM) | – | – | – | CN1C(=O)C2=C(C1=O)N(CC(=O)Nc1ccc(-c3ccccc3)nn1)CCC2 | –
2 | 13 (≈ 34.6 µM) | – | – | – | CN1C(=O)C2=C(C1=O)N(CC(=O)Nc1ccc(-c3cccnc3)nc1)CCC2 | –
3 | 11.1 (≈ 26.5 µM) | > 41 | 1190 | 30 | Cc1ccc(-c2ccc(NC(=O)CN3CCCC4=C3C(=O)N(C3CC3)C4=O)nn2)cn1 | –
4 | 0.24 (≈ 0.638 µM) | – | – | – | CN1C(=O)C2=C(C1=O)N(CC(=O)Nc1ccc(-c3ccccc3)cn1)CCC2 | –
5 | 9.5 (≈ 25.1 µM) | 13.9 (≈ 36.7 µM) | 759 | 120 | CN1C(=O)C2=C(C1=O)N(CC(=O)Nc1ccc(-c3cccnc3)nn1)CCC2 | –
6 | 1.26 to 1.3 (≈ 3.29 to 3.4 µM) | 1.1 (≈ 2.88 µM) | – | – | CN1C(=O)C2=C(C1=O)N(CC(=O)Nc1ccc(-c3nccs3)cc1)CCC2 | –
7 | 2.1 (≈ 5.59 µM) | – | – | – | CN1C(=O)C2=C(C1=O)N(CC(=O)Nc1ccc(-c3ccccc3)cc1)CCC2 | –
8 | 14.9 (≈ 35.3 µM) | 13.8 (≈ 32.7 µM) | 3290 | 30 | O=C(CN1CCCC2=C1C(=O)N(C1CC1)C2=O)Nc1ccc(-c2cncc(F)c2)nn1 | –
9 | 0.42 (≈ 1.11 µM) | – | – | – | CN1C(=O)c2cccc(CC(=O)Nc3ccc(-c4nccs4)cc3)c2C1=O | –
10 | 0.75 (≈ 1.99 µM) | – | – | – | CN1C(=O)C2=C(C1=O)N(CC(=O)Nc1ccc(-c3ccccc3)nc1)CCC2 | –
11 | 60 (≈ 148 µM) | 141 (≈ 349 µM) | 4030 | 30 | O=C(CN1CCCC2=C1C(=O)N(C1CC1)C2=O)Nc1ccc(-c2cccnc2)nn1 | F [5]: 100%; Cmax [6]: 17300 ng/mL; AUC [7]: 81200 ng·h/mL; bioavailability [8]: 81%
12 | 41 (≈ 103 µM) | 82 (≈ 207 µM) | 845 | 120 | CN1C(=O)C2=C(C1=O)N(CC(=O)Nc1ccc(-c3cncc(F)c3)nn1)CCC2 | –
13 | 35.5 (≈ 90.5 µM) | > 194 | 1050 | 10.2 | Cc1ccc(-c2ccc(NC(=O)CN3CCCC4=C3C(=O)N(C)C4=O)nn2)cn1 | –

Reference: ChEMBL document CHEMBL4038310, “Scaffold Hopping and Optimization of Maleimide Based Porcupine Inhibitors” (J Med Chem, 2017)
